KCNQ1 pot: potentiates or activates the human KCNQ1 potassium channel | P51787 | 0.35% of 310,000 active | AID 2648 | B-score at 10 µM | CHO-K1 KCNQ1, thallium flux FluxOR fluorescence; stronger effect = higher value;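 active = fluorescence ratio B-score, a plate-corrected score, at least three library SD, with initial intensity B-score within 5 SD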
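Assay system: stable KCNQ1 CHO-K1 line; medium: assay buffer, equal DMSO in all wells; timing: 90 min dye loading and 20 min compound exposure, both at room temperature; technique: kinetic FluxOR thallium fluorescence, 10-s 1-Hz baseline, 110-s post-stimulus read; read-out basis: B score of baseline-normalized fluorescence ratio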
hERG rescue: compounds protecting human hERG from proarrhythmic drug block | Q12809 | AID 1511 | CHO-hERG, FluxOR thallium flux, dofetilide IC70 present | 0.51% of 310,000 active | activation (rescue from dofetilide block), less the hit threshold, % at 10 µM;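 active = activation above the mean of controls blocked by dofetilide plus 5 SD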;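 also: thallium influx through hERG after potassium depolarization seen as dye fluorescence rise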
KCNK9 block: human KCNK9 channel inhibition. HEK293 KCNK9, FluxOR thallium flux fluorescence; stronger effect = lower value. 1.2% of 310,000 active. B-score at 10 µM. Q9NPC2;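 active = ratio B-score over 3 SD below the library mean, with starting fluorescence within 5 SD of its mean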;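 also: negative B-score means less thallium flux so channel inhibition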
KCNQ1 block: inhibitors of human KCNQ1 potassium channel; P51787; CHO-K1 KCNQ1, FluxOR thallium flux fluorescence; stronger effect = higher value; B-score at 10 µM; 1.3% of 310,000 active; AID 2642;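 active = compounds whose thallium flux B-score, printed positive for inhibition, exceeds three library SD while starting fluorescence stays within three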;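 also: channel opened by potassium depolarization with thallium stimulus after 20 min compound exposure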
Kir21 inh: inhibitors of mouse Kir2.1 inward-rectifier potassium channel; HEK293-Kir2.1, FluxOR thallium flux fluorescence; stronger effect = lower value; AID 1672; P35561; B-score at 10 µM; 0.85% of 310,000 active;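 active = fluorescence ratio B-score at or below minus 3 SD of library scores, with starting-brightness B-score within 2 SD, cut at about -4.2 in these data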;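 also: channel flux triggered by added potassium and thallium sulfate stimulus; B-score of peak minus minimum fluorescence over baseline after thallium stimulus; more negative B-score means stronger Kir2.1 block with less thallium influx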
Target sequence (P35561 whole entry, looked up): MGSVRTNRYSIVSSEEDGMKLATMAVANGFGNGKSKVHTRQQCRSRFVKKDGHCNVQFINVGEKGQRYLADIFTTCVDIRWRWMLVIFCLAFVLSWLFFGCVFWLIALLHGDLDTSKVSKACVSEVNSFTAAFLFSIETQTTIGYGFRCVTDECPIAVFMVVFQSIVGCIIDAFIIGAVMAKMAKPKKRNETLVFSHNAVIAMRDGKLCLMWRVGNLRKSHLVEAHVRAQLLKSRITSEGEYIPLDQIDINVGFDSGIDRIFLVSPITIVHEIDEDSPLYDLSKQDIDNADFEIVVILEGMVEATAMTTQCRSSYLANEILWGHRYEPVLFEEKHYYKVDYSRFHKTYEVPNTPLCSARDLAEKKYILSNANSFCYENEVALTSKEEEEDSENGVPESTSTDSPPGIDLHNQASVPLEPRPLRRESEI
KCNK3 block: human KCNK3 channel inhibition, primary screen; O14649; CHO-KCNK3 thallium flux, FluxOR fluorescence; stronger effect = lower value; B-score at 10 µM; 0.84% of 340,000 active; AID 602410;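 active = B-score under library mean minus 4 SD, starting fluorescence ratio at most library mean plus 5 SD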;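 also: more negative B-score means stronger inhibition of thallium flux through KCNK3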
KCNK9 block conf: confirmation of human KCNK9 potassium channel inhibitors | 43% of 4,900 active | HEK293 KCNK9 cells, FluxOR thallium flux fluorescence | inhibition, % at 10 µM | shares compounds with KCNK9 block | AID 492992;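 active = thallium signal inhibited by more than 5 SD of the compound-free buffer control wells, on both duplicate plates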
Kir2-1 spec: mouse Kir2.1 off-target activity of KCNK9 modulators | 4% of 4,900 active | inhibition, % at 10 µM | Kir2.1 cells, FluxOR thallium flux fluorescence | shares compounds with KCNK9 block;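 active = thallium signal drop more than 5 SD beyond the mean of the no-compound control wells, seen in both duplicate plates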;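 also: signal is fluorescence rise after thallium addition divided by baseline fluorescence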
HEK293 Tl ctr: non-induced cell nonspecific activity of KCNK9 modulators; non-induced KCNK9-HEK293, FluxOR thallium flux; shares compounds with KCNK9 block; inhibition, % at 10 µM; AID 492997; 40% of 4,900 active;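 active = thallium signal drop beyond 5 SD of the untreated control mean, on both duplicate plates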
KCNK3 confirm: human KCNK3 channel inhibition, confirmation assay. shares compounds with KCNK3 block. CHO-KCNK3 thallium flux, FluxOR fluorescence; 0% buffer, 100% carvedilol maximal block. ratio percent of control, % at 10 µM. 99% of 2,400 active;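 active = ratio percent of control, averaged over triplicates, above buffer control mean plus 5 SD, cut at about 64% in these data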;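 also: ratio is the fluorescence rise from min to max over baseline after thallium stimulus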
KCNK3 noninduced: counter-screen for KCNK3 inhibitors: effect in non-induced cells; shares compounds with KCNK3 block; non-induced KCNK3 parental cells, FluxOR thallium flux; stronger effect = lower value; thallium flux ratio (lower = more inhibition) at 10 µM; 40% of 2,400 active;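 active = thallium flux ratio, averaged over three wells, more than 5 SD below the buffer control mean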;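 also: host cells are CHO cells without KCNK3 induction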
Large screens that a line does not name were inactive (follow-up assays come after a bar, where shown). Only some compounds are listed: those with a hit (about 3.8% of all), similar ones and a draw of the others.

Cc1ccc(Oc2ccc(Cl)cc2NC(=O)c2ccc(F)cc2F)cc1	none
CC1Cc2ccccc2N1C(=O)CCn1c(=O)sc2ccccc21 (stereo not given)	none | KCNK9 block conf inactive | Kir2-1 spec inactive | HEK293 Tl ctr inactive
CCCOC(=O)c1ccc(NC(=O)c2ccccc2[N+](=O)[O-])cc1	KCNK9 block -8.18, KCNK3 block -8.8 | KCNK9 block conf 48.5% | Kir2-1 spec inactive | HEK293 Tl ctr inactive | KCNK3 confirm 104.7 | KCNK3 noninduced inactive
COc1ccc(OC)c2c1C(=O)C(Cl)=C(Cl)C2=O	KCNK9 block -9.76, KCNQ1 block 10, Kir21 inh -4.35, KCNK3 block -8.87 | KCNK9 block conf 58.0% | Kir2-1 spec 41.0% | HEK293 Tl ctr 87.0% | KCNK3 confirm 150.7 | KCNK3 noninduced 0.089
O=c1cc(N2CCCCC2)c(-c2ccccc2)nn1Cc1c(Cl)cccc1Cl	KCNK9 block -10, KCNQ1 block 9, KCNK3 block -8.8 | KCNK9 block conf 52% | Kir2-1 spec inactive | HEK293 Tl ctr 25% | KCNK3 confirm 98 | KCNK3 noninduced 0.15
O=C(NCCn1cc(SCc2ccc(F)cc2)c2ccccc21)c1c(F)cccc1F	KCNK9 block -13.9, KCNK3 block -9.87 | KCNK9 block conf 60.0% | Kir2-1 spec inactive | HEK293 Tl ctr 31.0% | KCNK3 confirm 94.3 | KCNK3 noninduced inactive
Cc1ccc(NC(=S)N2CCCC(CO)C2)c(C)c1 (stereo not given)	none
C#CCOCCOCCOCCNc1nc(N2CCN(C(=O)C([C@@H](C)CC)n3cc(C(N)CO)nn3)CC2)nc(N2CCN(C(=O)C([C@@H](C)CC)n3cc(C(N)COC(=O)C(F)(F)F)nn3)CC2)n1 (stereo not given in full)	none (no result: KCNK3 block)
CCc1c(C)sc2nc3c(C(=O)N4CCOCC4)cc(C(=O)c4cc(F)ccc4O)cn3c(=O)c12	KCNK9 block -13, KCNK3 block -8.8 | KCNK9 block conf inactive | Kir2-1 spec inactive | HEK293 Tl ctr 24% | KCNK3 confirm 96 | KCNK3 noninduced inactive
COc1ccc(/C=C2\CCC/C(=C\c3ccc(OC)c(OC)c3OC)C2=O)c(OC)c1OC	none | KCNK9 block conf inactive | Kir2-1 spec inactive | HEK293 Tl ctr inactive
CC(=O)Nc1ccc(NC(=O)CN2CCN(c3cccc(C(F)(F)F)c3)CC2)cc1	none
CCOCc1c(C(=O)NC2=Nc3ccccc3NC(CC)=C2C(=O)OCC)oc2ccccc12	KCNK9 block -16 | KCNK9 block conf 47% | Kir2-1 spec inactive | HEK293 Tl ctr inactive
COC(=O)CSc1nc(N2CCCCC2)c2c(c1C#N)CCCC2	KCNK9 block -10.3, KCNK3 block -10.5 | KCNK9 block conf 38.0% | Kir2-1 spec inactive | HEK293 Tl ctr 35.0% | KCNK3 confirm 104.0 | KCNK3 noninduced inactive
Cc1ccc(COn2c(-c3ccc(Cl)cc3Cl)nc3ncccc32)cc1	KCNK9 block -11, Kir21 inh -5.1, KCNK3 block -9.6 | KCNK9 block conf 56% | Kir2-1 spec inactive | HEK293 Tl ctr 42% | KCNK3 confirm 120 | KCNK3 noninduced 0.15
CCc1cccc(CC)c1NC(=O)c1cccc(NC(=O)c2ccccc2)c1	KCNK9 block -8.6 | KCNK9 block conf 64% | Kir2-1 spec inactive | HEK293 Tl ctr inactive | KCNK3 confirm 81 | KCNK3 noninduced inactive
CC1=NOC(=O)/C1=C\c1ccc(-c2cccc(Cl)c2)o1	none | KCNK9 block conf inactive | Kir2-1 spec inactive | HEK293 Tl ctr inactive
O=C(Cc1ccccc1[N+](=O)[O-])N/N=C/c1cccnc1	none
Cc1ccc(NC(=O)c2cccc3c2C(=O)N(C2CCCCC2)C3)cc1	KCNK9 block -9.56, KCNK3 block -9.41 | KCNK9 block conf 32.0% | Kir2-1 spec inactive | HEK293 Tl ctr 26.0% | KCNK3 confirm 117.3 | KCNK3 noninduced inactive
